Legend:
DNA = details: traditional intercalators, typical range; cited from earlier work
CT-DNA (calf thymus DNA) = assay: UV-Vis titration with CT-DNA; type: binding; details: 298 K; for apparent binding constant Kapp with CT-DNA: UV-Vis titration, Tris-HCl pH 7.2; for standard Gibbs free energy change ΔG° of CT-DNA binding: ΔG° = -RTlnKapp
How it was run: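 CT-DNA stock was 1.5 mg/mL in Tris-HCl pH 7.2, made at 4 °C, with A260/A280 of 1.8–1.9; it was quantified by ε260 = 6600 M−1cm−1. 50 µL of stock was added to 1.45 mL buffer. Test compound (10−4 M stock in water) was added stepwise up to 9.09–13.29 µM, with 2 min at 298 K per step and absorbance read at 260 nm. Kapp = intercept/slope of the 1/(A−A0) versus 1/[Ligand] plot. ΔG° = −RTlnKapp at 298 K.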

[1] = target: bovine serum albumin (BSA) (Bos taurus, UniProt P02769); assay: UV-Vis titration with BSA; type: binding; details: for standard Gibbs free energy change ΔG° of BSA binding: 298 K, ΔG° = -RTlnKapp
How it was run: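 BSA stock was 3 mg/mL in Tris-HCl pH 7.2, made at 4 °C and quantified by ε280 = 44,300 M−1cm−1; 500 µL of stock was diluted with 1.00 mL buffer. Test compound (10−4 M stock in water) was added stepwise up to 6.83–10.18 µM, with 2 min equilibration at 298 K per step and readings at 280 nm. Kapp = intercept/slope of 1/(A−A0) versus 1/[Ligand]. ΔG° = −RTlnKapp (R 1.987 cal mol−1 K−1, T 298 K).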

Lipophilicity = type: physicochemical; details: 2-octanol/water
How it was run: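 Shake-flask partition used 2-octanol and doubly distilled water 1:1 v/v (10 mL total) with 0.001 g test compound. The mixture was shaken overnight, left to equilibrate 1 h, and the phases separated. Compound in each phase was quantified by UV-Vis. log P was taken from the octanol/water concentration ratio.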

[2] = DPPH free radical scavenging assay; type: biochemical; details: standard control, compared with 3a-c
How it was run: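 DPPH stock was 0.1 mM in ethanol. Test compound solutions at 10, 25, 50, 100, 250, 500 and 1000 µg/mL (concentrations before mixing) were each mixed 1:1 v/v with the DPPH solution. Mixtures were vortexed 10 s and kept in the dark at room temperature for 30 min, then absorbance was read at 517 nm. Ascorbic acid was the reference antioxidant. Scavenging was calculated from absorbance by equation.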

bovine serum albumin (BSA), sequence (P02769 25-607): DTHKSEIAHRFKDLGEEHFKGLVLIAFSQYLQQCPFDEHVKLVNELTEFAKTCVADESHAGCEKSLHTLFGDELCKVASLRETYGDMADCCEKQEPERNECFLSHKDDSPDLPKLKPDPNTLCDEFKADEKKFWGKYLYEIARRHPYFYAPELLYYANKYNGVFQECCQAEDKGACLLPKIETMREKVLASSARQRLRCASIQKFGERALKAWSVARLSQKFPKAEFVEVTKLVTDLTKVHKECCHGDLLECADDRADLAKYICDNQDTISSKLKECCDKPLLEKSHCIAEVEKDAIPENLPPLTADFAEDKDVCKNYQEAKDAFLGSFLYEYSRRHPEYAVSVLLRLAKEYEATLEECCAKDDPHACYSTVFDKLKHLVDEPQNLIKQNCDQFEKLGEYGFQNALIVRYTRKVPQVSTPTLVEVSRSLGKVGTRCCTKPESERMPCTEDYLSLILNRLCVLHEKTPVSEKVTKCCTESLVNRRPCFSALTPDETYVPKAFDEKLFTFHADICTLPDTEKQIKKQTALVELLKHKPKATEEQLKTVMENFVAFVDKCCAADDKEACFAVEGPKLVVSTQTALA

Row | Kd [1] [µM] | standard Gibbs free energy change ΔG° of BSA binding [1] [kcal/mol] | logP (Lipophilicity) | Compound | binding constant Kb with DNA (DNA) | apparent binding constant Kapp with CT-DNA (CT-DNA (calf thymus DNA)) | standard Gibbs free energy change ΔG° of CT-DNA binding (CT-DNA (calf thymus DNA)) [kcal/mol] | DPPH free radical scavenging activity (in words) [2]
1 | – | – | – | [Ru(phen)DPPZ] | 10^6 to 10^7 M^− 1 | – | – | –
2 | – | – | – | CC[n+]1c(-c2ccccc2)c2cc(N)ccc2c2ccc(N)cc21 [ethidium bromide] | 10^6 to 10^7 M^− 1 | – | – | –
3 | 151 | -5.21 | 1.29 | O=C1Nc2ccccc2/C1=N/N=C/c1cccc([N+](=O)[O-])c1 [3a, (Z)−3-(((E)−3-nitrobenzylidene)hydrazineylidene)indolin-2-one] | – | 1.01 × 10^4 M^− 1 | -5.46 | –
4 | 136 | -5.27 | 2.3 | COc1ccccc1/C=N/N=C1\C(=O)Nc2ccccc21 [3b, (Z)−3-(((E)−2-methoxybenzylidene)hydrazineylidene)indolin-2-one] | – | 1.17 × 10^4 M^− 1 | -5.55 | –
5 | – | – | – | O=C1O[C@H]([C@@H](O)CO)C(O)=C1O [ascorbic acid, Ascorbic acid] | – | – | – | highest scavenging activity
